Results: ChEMBL document CHEMBL5108081, “Development of an N-Terminal BRD4 Bromodomain-Targeted Degrader” (ACS Med Chem Lett, 2022)
Blank lines part the entries; values can stand above or below the compound they belong to. Calls of active or inactive are those of the source. No cut-off for these calls is given here.

Key:
[1] = target: T1, Protein cereblon/Bromodomain-containing protein 4 (Homo sapiens, UniProt O60885+Q96SW2); assay: Protac activity at CRBN/BRD4-BD1 in human MM1.S cells assessed as induction of BRD4-BD1 degradation measured at 1 uM in presence of 0.01 to 1 uM iBET-BD2 measured by Western blot analysis; type: cell-based
Outline: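 Rescue experiment in MM.1S cells: the degrader was co-treated with a pan-BD1 inhibitor, the proteasome inhibitor MG132, the neddylation inhibitor MLN4924 or the pan-BD2 inhibitor iBET-BD2. BRD4 was then read by western blot against an untreated control on the same gel.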

MM1.S = assay: Cytotoxicity against human MM1.S cells assessed as downregulation of cMyc expression; type: toxicity, cell-based
[2] = target: T1, Protein cereblon/Bromodomain-containing protein 4; assay: Protac activity at CRBN/BRD4-BD1 in human MM1.S cells assessed as induction of BRD4-BD1 degradation measured after 24 hrs by western blot analysis; type: cell-based
Outline: (§1)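 MM.1S cells were treated for 24 h, and BRD4 was probed by western blot. Band densitometry was quantified from three biological replicate blots.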

[3] = target: T1, Protein cereblon/Bromodomain-containing protein 4; assay: Protac activity at Halo-tagged CRBN/BRD4-BD1-NanoLuc fusion protein expressed in human HEK293T cells assessed as induction of BRD4-BD1 degradation at 0.2 uM measured by NanoBRET assay; type: cell-based
[4] = target: T1, Protein cereblon/Bromodomain-containing protein 4; assay: Binding affinity to GST-tagged CRBN/6xHis-tagged BRD4-BD1 (unknown origin) assessed as ternary complex formation measured by TR-FRET assay; type: protein assay
[5] = target: T1, Protein cereblon/Bromodomain-containing protein 4; assay: Binding affinity to GST-tagged CRBN/6xHis-tagged BRD4-BD1 (unknown origin) assessed as induction of dimerization of CRBN/BRD4-BD1 at 4.6 nM measured by TR-FRET assay; type: protein assay
[6] = target: T1, Protein cereblon/Bromodomain-containing protein 4; assay: Protac activity at CRBN/BRD4-BD1 in human MM1.S cells assessed as induction of BRD4-BD1 degradation measured after 24 hrs by western blot analysis relative to control; type: cell-based; outline: as §1
[7] = target: T1, Protein cereblon/Bromodomain-containing protein 4; assay: Protac activity at CRBN/BRD4-BD1 in human MM1.S cells assessed as induction of BRD4-BD1 degradation measured at 5 uM after 8 hrs by western blot analysis; type: cell-based
Outline: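 Time-course study in MM.1S cells with BRD4 levels followed by western blot at successive time points. BRD2, BRD3 and cMyc were also probed.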

[8] = target: T1, Protein cereblon/Bromodomain-containing protein 4; assay: Binding affinity to GST-tagged CRBN/6xHis-tagged BRD4-BD2 (unknown origin) assessed as induction of dimerization of CRBN/BRD4-BD2 measured by TR-FRET assay; type: protein assay
[9] = target: T1, Protein cereblon/Bromodomain-containing protein 4; assay: Binding affinity to GST-tagged CRBN/6xHis-tagged BRD4-BD1 (unknown origin) assessed as induction of dimerization of CRBN/BRD4-BD1 measured by TR-FRET assay; type: protein assay
Homo sapiens [10] = species on record: Homo sapiens; assay: Ratio IC50 for inhibition of BRD2-BD1 (unknown origin) over inhibition of His9-tagged BRD4-BD1 (unknown origin)
Homo sapiens [11] = species on record: Homo sapiens; assay: Ratio IC50 for inhibition of BRD3-BD1 (unknown origin) over inhibition of His9-tagged BRD4-BD1 (unknown origin)
Homo sapiens [12] = species on record: Homo sapiens; assay: Ratio IC50 for inhibition of BRD4-BD2 (unknown origin) over inhibition of His9-tagged BRD4-BD1 (unknown origin)
Homo sapiens [13] = species on record: Homo sapiens; assay: Ratio IC50 for inhibition of BRD3-BD2 (unknown origin) over inhibition of His9-tagged BRD4-BD1 (unknown origin)
Homo sapiens [14] = species on record: Homo sapiens; assay: Ratio IC50 for inhibition of BRD2-BD2 (unknown origin) over inhibition of His9-tagged BRD4-BD1 (unknown origin)
[15] = target: T2, Bromodomain-containing protein 2 (Homo sapiens, UniProt P25440); assay: Inhibition of BRD2-BD2 (unknown origin) measured by AlphaScreen assay
Outline: (§2)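 Commercial AlphaScreen displacement assay run by an outside service on a panel of BET bromodomains. Values are the means of duplicate experiments.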

[16] = target: T3, Bromodomain-containing protein 3 (Homo sapiens, UniProt Q15059); assay: Inhibition of BRD3-BD2 (unknown origin) measured by AlphaScreen assay; outline: as §2
[17] = target: T2, Bromodomain-containing protein 2; assay: Inhibition of BRD2-BD1 (unknown origin) measured by AlphaScreen assay; outline: as §2
[18] = target: T3, Bromodomain-containing protein 3; assay: Inhibition of BRD3-BD1 (unknown origin) measured by AlphaScreen assay; outline: as §2

T1 sequence (Q96SW2 whole entry, looked up, other chains not shown): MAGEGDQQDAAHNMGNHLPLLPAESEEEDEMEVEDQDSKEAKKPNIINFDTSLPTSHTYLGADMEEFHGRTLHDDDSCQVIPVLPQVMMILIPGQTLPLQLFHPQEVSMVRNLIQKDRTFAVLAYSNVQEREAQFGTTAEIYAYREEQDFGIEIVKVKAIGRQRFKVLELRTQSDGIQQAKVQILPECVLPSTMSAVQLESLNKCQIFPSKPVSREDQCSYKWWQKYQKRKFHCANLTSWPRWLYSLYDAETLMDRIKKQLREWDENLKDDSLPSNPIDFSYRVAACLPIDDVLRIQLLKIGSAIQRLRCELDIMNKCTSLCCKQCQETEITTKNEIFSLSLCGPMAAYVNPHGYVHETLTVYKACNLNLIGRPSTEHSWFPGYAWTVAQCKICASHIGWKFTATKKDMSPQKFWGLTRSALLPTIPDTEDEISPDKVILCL
T2 sequence (P25440 whole entry): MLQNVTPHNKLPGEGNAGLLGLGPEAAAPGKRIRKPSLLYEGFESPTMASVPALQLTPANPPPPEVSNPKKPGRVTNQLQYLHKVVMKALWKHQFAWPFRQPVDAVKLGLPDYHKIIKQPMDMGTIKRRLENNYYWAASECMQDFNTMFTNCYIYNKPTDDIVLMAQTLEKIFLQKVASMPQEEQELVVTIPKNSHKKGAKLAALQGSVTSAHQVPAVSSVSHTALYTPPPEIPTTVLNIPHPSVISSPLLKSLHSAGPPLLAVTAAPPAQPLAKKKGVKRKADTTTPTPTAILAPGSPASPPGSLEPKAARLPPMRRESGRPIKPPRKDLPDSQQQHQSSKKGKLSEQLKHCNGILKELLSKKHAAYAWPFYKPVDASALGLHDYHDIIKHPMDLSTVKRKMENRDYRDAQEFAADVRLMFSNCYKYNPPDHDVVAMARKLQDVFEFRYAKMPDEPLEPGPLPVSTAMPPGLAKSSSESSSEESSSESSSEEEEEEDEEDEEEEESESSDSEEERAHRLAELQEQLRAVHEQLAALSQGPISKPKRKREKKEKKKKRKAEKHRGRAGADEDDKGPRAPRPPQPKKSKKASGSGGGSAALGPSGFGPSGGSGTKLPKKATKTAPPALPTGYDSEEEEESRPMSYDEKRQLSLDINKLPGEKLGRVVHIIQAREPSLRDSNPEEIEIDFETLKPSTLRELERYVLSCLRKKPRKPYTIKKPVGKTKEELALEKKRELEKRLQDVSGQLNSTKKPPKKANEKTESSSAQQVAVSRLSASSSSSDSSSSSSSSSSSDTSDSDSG
T3 sequence (Q15059 whole entry): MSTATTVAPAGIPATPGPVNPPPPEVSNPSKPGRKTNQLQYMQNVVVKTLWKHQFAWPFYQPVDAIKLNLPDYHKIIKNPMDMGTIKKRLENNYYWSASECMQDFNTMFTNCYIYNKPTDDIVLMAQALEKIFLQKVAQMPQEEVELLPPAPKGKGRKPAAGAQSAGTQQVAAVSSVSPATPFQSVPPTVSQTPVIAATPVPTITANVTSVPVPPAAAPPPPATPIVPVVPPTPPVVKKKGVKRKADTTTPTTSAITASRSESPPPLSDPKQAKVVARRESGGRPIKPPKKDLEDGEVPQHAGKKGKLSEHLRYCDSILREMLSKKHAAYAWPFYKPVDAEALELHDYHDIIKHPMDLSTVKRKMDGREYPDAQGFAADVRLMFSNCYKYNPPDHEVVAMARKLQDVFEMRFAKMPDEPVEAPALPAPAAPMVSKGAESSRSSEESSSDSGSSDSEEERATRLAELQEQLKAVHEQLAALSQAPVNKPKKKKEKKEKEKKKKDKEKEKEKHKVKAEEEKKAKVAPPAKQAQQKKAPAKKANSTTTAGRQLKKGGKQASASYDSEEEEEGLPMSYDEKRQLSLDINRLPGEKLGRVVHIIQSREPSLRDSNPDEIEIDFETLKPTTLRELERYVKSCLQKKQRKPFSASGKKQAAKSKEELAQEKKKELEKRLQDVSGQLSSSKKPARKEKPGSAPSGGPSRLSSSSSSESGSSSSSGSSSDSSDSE

Compound: Cc1sc2c(c1C)C(c1ccc(Cl)cc1)=N[C@@H](CC(=O)NCCCCNC(=O)COc1cccc3c1C(=O)N(C1CCC(=O)NC1=O)C3=O)c1nnc(C)n1-2 (some centres not stated)
- Activity [8]: Active
- Activity [9]: Active

Compound: Cc1cc(C)cc(Nc2nccc(-c3c(-c4ccc(C(F)(F)F)cc4)ncn3C3CCN(CCN)CC3)n2)c1
- Ratio IC50 (Homo sapiens [10]): 9
- Ratio IC50 (Homo sapiens [11]): 9
- Ratio IC50 (Homo sapiens [12]): 9
- Ratio IC50 (Homo sapiens [13]): 9
- Ratio IC50 (Homo sapiens [14]): 9

Continued, in another order:

- Activity [1]: Active
- DC50 [2]: 0.28 µM
- Activity [3]: Active
- Activity [4]: Active
- Activity [5]: Active
- Activity [6]: 77%
- Activity [7]: Active
Compound: Cc1ccc(C(C)C)cc1Oc1nccc(-c2c(-c3ccc(C(F)(F)F)cc3)ncn2C2CCN(CCOCCOCCNC(=O)COc3cccc4c3C(=O)N(C3CCC(=O)NC3=O)C4=O)CC2)n1 (configuration not stated)
- Activity (MM1.S): Non-Toxic

- Ratio IC50 (Homo sapiens [11]): 6
- Ratio IC50 (Homo sapiens [13]): 6
- Ratio IC50 (Homo sapiens [14]): 6
Compound: Cc1cc(C)cc(Nc2nccc(-c3c(-c4ccc(F)cc4)ncn3C3CCNCC3)n2)c1

- IC50 [15]: 7.1 µM
- IC50 [16]: 75 µM
- IC50 [17]: 0.28 µM
- IC50 [18]: 1 µM
Compound: Cc1ccc(C(C)C)cc1Oc1nccc(-c2c(-c3ccc(C(F)(F)F)cc3)ncn2C2CCNCC2)n1
